Measured values taken from the RNAGym collection of RNA variant scans (doi:10.1126/science.aae0568).
This sample holds only a part of the variants without activity.

B1: tRNA (parent)
chain: GUUCCGUUGGCGUAAUGGUAACGCGUCUCCCUCCUAAGGAGAAGACUGCGGGUUCGAGUCCCGUACGGAACG

Variants of: B1
Test: yeast fitness relative to wild type (ratio to wild type); higher = fitter; tRNA-Arg(CCU), competitive growth, 37 C, YPD
How it was run: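 For this measurement, the tRNA-Arg(CCU) gene was varied by chemical synthesis at a 3% per-site mutation rate across 69 sites, and each variant was placed at the native genomic locus in Saccharomyces cerevisiae. The pooled strains went through a 24-hour competition in YPD at 37°C in six parallel replicates, with amplicons from start and end populations read by 100-nucleotide paired-end sequencing. Darwinian fitness relative to wild type followed from the change in each genotype's frequency. Genotypes needed ≥ 100 starting reads, and estimates < 0.5 were set to 0.5.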
GUUCCAUUGGAGUAAUAGUAACGCGUCUCCCUCCGAAGGAGAAGACUGCGGGUUCGAGCCCCGUACGGAACG [G6A C11A G17A U35G U59C] showed a yeast fitness of no more than 0.5. Work on GUUCCAUUGGCGGAAUGGUAACGCGUCUCCCUCCUAAGGAGAAGACUGCGGGUUCGAGUCCGGUACGGAACG [G6A U13G C62G] yielded a yeast fitness of no more than 0.5. GUUACGUUGGCGUAAUGGUAACGCGUCUCCCUCCUAAGGGGAAGACUGCGGGUUCGAGUCCCGUACGGAACG [C4A A40G] showed a yeast fitness of 0.828. With GUUCCGUUGGCGUAAUGGUAACGCGUAUCCCUCCUAAGGAGAAGCCUGCGGGUUCCAGUUCCGUACGUAACG [C27A A45C G56C C60U G68U] the yeast fitness was no more than 0.5. Work on GUUCCAUUGGCGUAAUGGUAACGCGUCUCCCUCCUAAGGAGAAGACUGCGGGCUCGAGUCCCGUACGGAACG [G6A U53C] yielded a yeast fitness of 0.82. Variant GUUCCGUUGGCGUACUGGUAACGCGUCUCCCUAUUCAGGAGAAGACUGCGGGUUCGAGUCCCGUACGGAACG [A15C C33A C34U A36C] has a yeast fitness of 0.604. Variant GUUCCGUUGGCGUAAUGGUAGAGCGUCUCCCUCCUAAGGAGAAGACUGCGGGUUCAAGUCCCGUACGGAACG [A21G C22A G56A] has a yeast fitness of 0.763. In the case of GUUCCGAUGGCGUAAUGGUAACGCGUCUCCCUCAUAAGGAGAAGAUUGCGGGUUCGAGUCCCGUACGGAACG [U7A C34A C46U], the yeast fitness is reported as no more than 0.5. GUUCCGUUGGCGUAAUGCUAACGCGUCUCCCUCCUAAGGAGAAGAUUGCGGGUUCGAGUCCCGUACGGAACG [G18C C46U] gave a yeast fitness of 0.626. GUUCCGUUGGCGUAAUGGUAUCGCGUCUCCCUCCUAAGGAGAAGACUGCGGGUUCGAGUCCAGUACAGGACG [A21U C62A G67A A69G] showed a yeast fitness of no more than 0.5. With GUUCCGUUGGUGUAAUGGUAACGCGUCUCCCUCCUAAGGAGAAGACUGCGAGUUCAAGCCCCGUACGGAACG [C11U G51A G56A U59C] the yeast fitness was no more than 0.5. With GUUGAGUUGGCGUAAUGGAAACGGGUCUGCCUCCUAAGGAGAAGACUGCGGGUUCGAGUCCCGUACGGAACG [C4G C5A U19A C24G C29G] the yeast fitness was no more than 0.5. With GUUCCGUUGGCGUAAUGGUAACGCGUCUCCCUCCUGAGGAGAUGACUGCGGGUUCGAGUCCCGUACGGAACG [A36G A43U] the yeast fitness was 1.01. GUUCCGUUGGCGUAAUGGCAACGCGUCUCCCUCUUAAGGAGAUGACUGCGGGUUCGAGUCCCGUACGGACCG [U19C C34U A43U A70C] gave a yeast fitness of 0.572. GUUCCGUUGGCGUAAUGGUAAGGCGUCUCCCUCCUAAGGAGAAGACUGCGGGUAUGAGUCCCGUACGGAACG [C22G U54A C55U] gave a yeast fitness of no more than 0.5. GAUCCGUUGGUGUAAUGGUAACCCGUAUCCCUCCUAAGGAGAAGACUGCGGGUUCGAGUCCCGUACGGUACG [U2A C11U G23C C27A A69U] gave a yeast fitness of no more than 0.5. Variant GUUCCGUUGGCGUAAUGGUAACGCGUCUCCCUCCUAAGGAGAAGAGUGCGGGUUCGAGUCCCGUCCAGAACG [C46G A65C G67A] has a yeast fitness of 0.732. In the case of GUUCCGUUGGCGUUAUGGUAACGCGGCUCCCUCCUAAGGAGAAGACUGCGGGUUGGAGUCCCGUACGGAACG [A14U U26G C55G], the yeast fitness is reported as no more than 0.5. Work on GUUCCGUUGGCGUAAAGGUAACGCGUCUCCCUCCUAAGGAGAAGACUGGGGGUUCGAGUCCCGUACGGAACG [U16A C49G] yielded a yeast fitness of 0.769. Work on GUUCCAUUGGCGUAAUGGUAACGCGUCUCCCUCGUAAGGAGAAGACUGCGGGUUCGAGUCCUGUACGAAACG [G6A C34G C62U G68A] yielded a yeast fitness of no more than 0.5. GUUCCCUUGGCGUAAUGGUAACGCGUCUCCCUCCUAAGGAGAAGACUGCGGGUUCGAGUCCCAUACGGAACG [G6C G63A] gave a yeast fitness of 0.911. With GUUCCGUUGGCGUAAUGGUAACGCGUCUCCCUCCUUAGGAGAAGACUGCGAGUUCGACACCCGUACGGAACG [A36U G51A G58C U59A] the yeast fitness was no more than 0.5. Variant GUUCCGUUGGCGUUAUGGUAACGCGCCUCCCUCCUAAGGAGAAGACUGAGGGUUCGAGUCCCGUACGGAACG [A14U U26C C49A] has a yeast fitness of no more than 0.5. Variant GUUCCGUUGGCGUAAUGGUAACGCGUCUCCCUCCUGAGGAGAAGACUGCGGGUUCGAGUCCCGUACAGAACG [A36G G67A] has a yeast fitness of 0.864. Work on GUUCCGUUGGCGUAAUGGUAACGCGUCUCCCUCCUAAGGAGAAGACUGCGGGUUCGAGUACUGUACGGAACG [C60A C62U] yielded a yeast fitness of 0.624. Variant GUUUCGUUGGCGUAAUGGUAACGCGUCUCACUCCUAAGGAGAAGUCUGCGGGUUCGAGUCCCGUACGGAACG [C4U C30A A45U] has a yeast fitness of 0.77. GUUCCGUUGGCGUUAUGGUAACGCGUCUCCCUCCUAAGGAGAAGACUGCGGGUUCGAGUCCCGUACUGAACG [A14U G67U] gave a yeast fitness of 0.562. In the case of GUUCCGUUGGCGUGAUGGUAACGCGUCUCCCUCCUAAGGAGAAGACUGGGGGUUCGAGUCCCGUAUGGAACG [A14G C49G C66U], the yeast fitness is reported as 0.526. With GUUCCGUUGGCGUAAUGGUAACGCGUCUCCCUACUAAGGAGAAGACUGUGGAUUCGAGUCCCGUACGGAACG [C33A C49U G52A] the yeast fitness was no more than 0.5. GCUCCGUUGGCGUAAUGCUAACGCCUCUCCCUCCUAAGGCGAAGACUGCGAGUUCAAGUCCCGUAGGGAACG [U2C G18C G25C A40C G51A G56A C66G] showed a yeast fitness of no more than 0.5. GUUCCGUUGGCGUAAUGGUGACGCGUCUCCCUCCUAAGGUGAAGACUGCGGGUUCGAGUCCCGAACGGAACG [A20G A40U U64A] gave a yeast fitness of no more than 0.5. GUCCCGUUGGCGUAAUGGUAACGCGUCUGCCUCCUAAGGAGAAGACUGCGGGUUCAAGUCCGGUAGGGAACG [U3C C29G G56A C62G C66G] gave a yeast fitness of no more than 0.5. Work on GUUCCCUUGGCGUAAUGGUAACGCGUCUCCCUCCUAAGGAGAUGACUGCAGGUUCGAGUCCCGUACGGAUCG [G6C A43U G50A A70U] yielded a yeast fitness of no more than 0.5. GUUCCGUUGGCGUAAUGGUAACGCGUCAGCUUCCUAAGGAGAAGACUGCGGGUCCGAGUCCCGUACGGAACG [U28A C29G C31U U54C] showed a yeast fitness of no more than 0.5. GUUCCGUUGGCGUAAUGGUAACGCGUCUCCCUCCUAUGGAGAAGACUGCGGGUUGGAGUCCCGUACGGAACG [A37U C55G] gave a yeast fitness of 0.609. Variant GUUCCGUUGGCGUAAUGGUAACGCGUCUCCCUCUUAAGGAGAAGACUGUGGGUUCGAGUCACGUACGGAACG [C34U C49U C61A] has a yeast fitness of no more than 0.5. Variant GUACCGUUCGCGUAAUGGUAACGGGUCUCUCUCAUAAGGAGAAGACUGCGAGUUCGAGUCCCGUACGGAACG [U3A G9C C24G C30U C34A G51A] has a yeast fitness of no more than 0.5.
